According to ChEMBL document CHEMBL3526105, “Cytochrome P450-mediated oxidative metabolism of abused synthetic cannabinoids found in K2/Spice: identification of novel cannabinoid receptor ligands” (Drug Metab Dispos, 2012):
Active and inactive are the calls of the source. The rule behind the calls is not given here.

Experiments:
Liver microsome [1] = test: Drug level in human liver microsomes treated with JWH-018 at 10 uM after 20 mins by LC-MS/MS analysis; type: ADME
In short: (§1)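 Pooled human liver microsomes (75 μg) incubated with 10 μM substrate in 0.1 M KPO4 pH 7.4 with NADPH-regenerating system at 37°C. Reaction stopped with ethanol, centrifuged. Analytes quantified by positive-ESI LC-MS/MS against standards matrix-matched in reaction mixture, with confirmation by SRM-triggered enhanced product ion spectra library matching.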

Liver microsome [2] = test: Drug metabolism in human liver microsomes assessed as intrinsic clearance per mg protein treated with JWH-018; type: ADME
Liver microsome [3] = test: Drug metabolism in human liver microsomes assessed as intrinsic clearance per mg protein treated with AM2201; type: ADME
Cytochrome P450 1A2 [4] = target: T1, Cytochrome P450 1A2 (Homo sapiens, UniProt P05177); test: Drug metabolism assessed as intrinsic clearance for human recombinant CYP1A2-mediated compound formation per nmol protein treated with AM2201 at 10 uM after 90 mins; type: ADME; details: recombinant enzyme, 1.5 h
T1 sequence (P05177 whole entry): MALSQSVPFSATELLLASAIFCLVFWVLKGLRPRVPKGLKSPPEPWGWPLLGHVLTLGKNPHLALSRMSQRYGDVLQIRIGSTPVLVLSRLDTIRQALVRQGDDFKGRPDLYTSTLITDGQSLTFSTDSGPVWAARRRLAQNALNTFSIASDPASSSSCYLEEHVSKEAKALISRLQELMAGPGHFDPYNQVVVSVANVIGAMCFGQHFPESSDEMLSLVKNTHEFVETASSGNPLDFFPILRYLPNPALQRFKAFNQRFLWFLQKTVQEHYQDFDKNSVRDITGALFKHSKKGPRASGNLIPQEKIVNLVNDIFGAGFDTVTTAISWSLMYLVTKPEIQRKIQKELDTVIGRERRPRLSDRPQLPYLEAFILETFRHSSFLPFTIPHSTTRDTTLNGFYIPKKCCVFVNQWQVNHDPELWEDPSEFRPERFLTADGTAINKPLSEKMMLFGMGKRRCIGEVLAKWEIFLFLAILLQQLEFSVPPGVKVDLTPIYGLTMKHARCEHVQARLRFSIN

Cytochrome P450 2D6 [5] = target: T2, Cytochrome P450 2D6 (Homo sapiens, UniProt P10635); test: Drug metabolism assessed as intrinsic clearance for human recombinant CYP2D6-mediated compound formation per nmol protein treated with JWH-018 at 10 uM after 90 mins; type: ADME; details: recombinant enzyme, 1.5 h
T2 sequence (P10635 whole entry): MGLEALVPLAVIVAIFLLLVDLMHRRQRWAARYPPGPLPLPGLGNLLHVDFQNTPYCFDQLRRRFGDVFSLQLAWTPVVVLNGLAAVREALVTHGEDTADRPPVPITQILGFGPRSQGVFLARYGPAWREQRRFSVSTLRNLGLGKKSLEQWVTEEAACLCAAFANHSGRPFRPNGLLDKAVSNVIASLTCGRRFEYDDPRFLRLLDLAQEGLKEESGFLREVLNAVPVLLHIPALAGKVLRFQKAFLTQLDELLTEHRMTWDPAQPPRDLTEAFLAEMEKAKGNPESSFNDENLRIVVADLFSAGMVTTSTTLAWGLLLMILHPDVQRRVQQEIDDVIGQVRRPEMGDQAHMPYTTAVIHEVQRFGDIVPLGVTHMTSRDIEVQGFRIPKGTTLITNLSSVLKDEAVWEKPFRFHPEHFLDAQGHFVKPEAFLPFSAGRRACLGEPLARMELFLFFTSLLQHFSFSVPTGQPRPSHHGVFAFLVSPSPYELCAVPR

Liver microsome [6] = test: Drug level in human liver microsomes treated with AM2201 at 10 uM after 20 mins by LC-MS/MS analysis; type: ADME; in short: as §1
[7] = Drug level in human urine treated with JWH-018 by LC-MS/MS analysis; type: ADME, tissue-based
In short: (§2)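 Urine from suspected users (40 μl) incubated with or without β-glucuronidase (1.6 U/μl final) in 0.1 M sodium acetate pH 5.0, 60 min at 37°C with shaking. Analysed by positive-ESI LC-MS/MS against standards matrix-matched in blank pooled human urine, with confirmation by enhanced product ion spectra.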

Cytochrome P450 1A2 [8] = target: T1, Cytochrome P450 1A2; test: Drug metabolism assessed as intrinsic clearance for human recombinant CYP1A2-mediated compound formation per nmol protein treated with JWH-018 at 10 uM after 90 mins; type: ADME; details: recombinant enzyme, 1.5 h
Cytochrome P450 2C9 [9] = target: T3, Cytochrome P450 2C9 (Homo sapiens, UniProt P11712); test: Drug metabolism assessed as intrinsic clearance for human recombinant CYP2C9-mediated compound formation per nmol protein treated with JWH-018 at 10 uM after 90 mins; type: ADME; details: recombinant enzyme, 1.5 h
T3 sequence (P11712 whole entry): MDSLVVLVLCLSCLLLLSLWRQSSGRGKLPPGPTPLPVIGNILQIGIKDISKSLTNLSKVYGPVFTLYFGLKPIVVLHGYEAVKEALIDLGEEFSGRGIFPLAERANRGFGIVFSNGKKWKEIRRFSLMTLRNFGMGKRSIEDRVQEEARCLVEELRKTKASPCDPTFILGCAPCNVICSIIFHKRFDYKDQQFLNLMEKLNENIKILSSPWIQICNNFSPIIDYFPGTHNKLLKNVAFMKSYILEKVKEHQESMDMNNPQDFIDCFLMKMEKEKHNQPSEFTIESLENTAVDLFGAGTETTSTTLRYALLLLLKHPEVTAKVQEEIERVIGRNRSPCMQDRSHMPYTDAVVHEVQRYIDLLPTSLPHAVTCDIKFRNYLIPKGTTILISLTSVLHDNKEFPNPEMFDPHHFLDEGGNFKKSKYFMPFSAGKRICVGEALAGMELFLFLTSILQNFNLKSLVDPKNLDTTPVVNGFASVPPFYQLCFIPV

Cytochrome P450 2C19 [10] = target: T4, Cytochrome P450 2C19 (Homo sapiens, UniProt P33261); test: Drug metabolism assessed as intrinsic clearance for human recombinant CYP2C19-mediated compound formation per nmol protein treated with JWH-018 at 10 uM after 90 mins; type: ADME; details: recombinant enzyme, 1.5 h
T4 sequence (P33261 whole entry): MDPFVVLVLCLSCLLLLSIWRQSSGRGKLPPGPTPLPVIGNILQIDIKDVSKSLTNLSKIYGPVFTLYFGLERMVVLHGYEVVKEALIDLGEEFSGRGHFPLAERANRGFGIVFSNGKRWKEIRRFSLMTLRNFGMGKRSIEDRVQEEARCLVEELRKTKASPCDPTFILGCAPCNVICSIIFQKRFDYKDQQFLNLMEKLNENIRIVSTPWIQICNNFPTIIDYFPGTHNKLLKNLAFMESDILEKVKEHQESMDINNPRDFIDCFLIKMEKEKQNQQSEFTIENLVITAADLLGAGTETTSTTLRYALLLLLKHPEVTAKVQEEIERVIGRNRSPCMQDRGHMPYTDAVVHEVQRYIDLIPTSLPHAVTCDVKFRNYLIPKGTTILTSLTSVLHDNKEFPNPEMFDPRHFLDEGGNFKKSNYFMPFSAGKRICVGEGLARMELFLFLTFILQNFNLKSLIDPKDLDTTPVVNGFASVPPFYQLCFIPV

Cytochrome P450 2C9 [11] = target: T3, Cytochrome P450 2C9; test: Drug metabolism assessed as intrinsic clearance for human recombinant CYP2C9-mediated compound formation per nmol protein treated with AM2201 at 10 uM after 90 mins; type: ADME; details: recombinant enzyme, 1.5 h
Cytochrome P450 2C19 [12] = target: T4, Cytochrome P450 2C19; test: Drug metabolism assessed as intrinsic clearance for human recombinant CYP2C19-mediated compound formation per nmol protein treated with AM2201 at 10 uM after 90 mins; type: ADME; details: recombinant enzyme, 1.5 h
Cytochrome P450 2D6 [13] = target: T2, Cytochrome P450 2D6; test: Drug metabolism assessed as intrinsic clearance for human recombinant CYP2D6-mediated compound formation per nmol protein treated with AM2201 at 10 uM after 90 mins; type: ADME; details: recombinant enzyme, 1.5 h
Cannabinoid receptor 1 = Cannabinoid receptor 1 (Mus musculus, UniProt P47746); test: Displacement of [3H]CP-55,940 from CB1 receptor in B6SJL mouse brain membrane after 90 mins by liquid scintillation spectrophotometric analysis; type: cell membranes
Cannabinoid receptor 1, sequence (P47746 whole entry): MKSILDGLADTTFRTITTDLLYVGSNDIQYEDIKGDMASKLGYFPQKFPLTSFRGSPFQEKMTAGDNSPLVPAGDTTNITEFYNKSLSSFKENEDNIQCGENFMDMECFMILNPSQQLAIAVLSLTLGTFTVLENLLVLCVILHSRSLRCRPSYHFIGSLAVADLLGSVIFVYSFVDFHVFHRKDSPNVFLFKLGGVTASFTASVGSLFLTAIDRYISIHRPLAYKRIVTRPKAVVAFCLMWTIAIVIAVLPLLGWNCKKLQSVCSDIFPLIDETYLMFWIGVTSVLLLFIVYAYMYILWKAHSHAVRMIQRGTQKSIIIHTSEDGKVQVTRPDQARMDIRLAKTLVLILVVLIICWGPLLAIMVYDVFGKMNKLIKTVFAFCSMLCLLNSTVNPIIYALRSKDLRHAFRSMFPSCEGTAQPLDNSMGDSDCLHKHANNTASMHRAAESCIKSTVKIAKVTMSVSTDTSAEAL
In short: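 B6SJL mouse brain membranes (50 μg) with 0.2 nM [3H]CP-55,940 and competitor at 0.1 nM–10 μM. Buffer 5 mM MgCl2, 50 mM Tris, 0.05% BSA; 90 min at room temperature, triplicate. Nonspecific binding set with 10 μM WIN-55,212-2. Filtered on GF/B, washed with Tris/BSA, counted by scintillation. Specific binding given as % of vehicle.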

[14] = target: Cannabinoid receptor 1 (Mus musculus) (UniProt P47746); test: Activation of CB1 receptor in B6SJL mouse brain membrane assessed as [35S]-GTPgammaS binding at 10 uM after 30 mins by liquid scintillation spectrophotometric analysis; type: functional, cell membranes
Cannabinoid receptor 1 (Mus musculus), sequence (P47746 whole entry): as above
In short: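 Mouse brain membrane homogenate (25 μg; whole B6SJL brains, pooled, Dounce-homogenised, spun 40,000g three times). Incubated with […], 0.1 nM [35S]GTPγS in 20 mM HEPES, 10 mM MgCl2, 100 mM NaCl, 20 U/l adenosine deaminase, 0.05% BSA, 30 min at 30°C, triplicate. Nonspecific binding with 10 μM unlabelled GTPγS. Stopped by GF/B filtration; filters counted by scintillation.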

[15] = Drug metabolism in human urine assessed as 5-(3-(1-naphthoyl)-1H-indol-1-yl)pentanoic acid formation by LC-MS/MS analysis; type: ADME, tissue-based; in short: as §2
[16] = Drug metabolism in human urine assessed as (1-(5-hydroxypentyl)-1H-indol-3-yl)(naphthalen-1-yl)methanone formation by LC-MS/MS analysis; type: ADME, tissue-based; in short: as §2
[17] = Drug metabolism in human urine assessed as (1-(5-fluoro-4-hydroxypentyl)-1H-indol-3-yl)(naphthalen-1-yl)methanone formation by LC-MS/MS analysis; type: ADME, tissue-based; in short: as §2
Cytochrome P450 2E1 [18] = target: T5, Cytochrome P450 2E1 (Homo sapiens, UniProt P05181); test: Drug metabolism assessed as human recombinant CYP2E1-mediated (1-(5-hydroxypentyl)-1H-indol-3-yl)(naphthalen-1-yl)methanone formation at 10 uM after 90 mins by LC-MS/MS analysis; type: ADME; details: recombinant enzyme, 1.5 h
T5 sequence (P05181 whole entry): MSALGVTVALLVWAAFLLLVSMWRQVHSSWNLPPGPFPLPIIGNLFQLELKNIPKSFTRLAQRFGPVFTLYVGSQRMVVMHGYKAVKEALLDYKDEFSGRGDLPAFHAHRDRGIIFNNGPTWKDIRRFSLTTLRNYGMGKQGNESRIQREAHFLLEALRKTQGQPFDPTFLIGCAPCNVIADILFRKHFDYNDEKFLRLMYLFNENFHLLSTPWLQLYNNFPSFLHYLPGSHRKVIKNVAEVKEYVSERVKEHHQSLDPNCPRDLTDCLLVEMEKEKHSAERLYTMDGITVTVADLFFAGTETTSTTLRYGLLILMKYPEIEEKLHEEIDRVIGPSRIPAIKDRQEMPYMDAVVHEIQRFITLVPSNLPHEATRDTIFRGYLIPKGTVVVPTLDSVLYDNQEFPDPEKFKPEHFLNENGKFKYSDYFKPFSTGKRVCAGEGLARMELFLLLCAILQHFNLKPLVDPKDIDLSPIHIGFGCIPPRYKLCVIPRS
In short: (§3)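 Recombinant human CYP2E1 or CYP3A4 (2 pmol) incubated with substrate at 10 μM final, dried from ethanol. Buffer 0.1 M KPO4 pH 7.4 with NADPH-regenerating system, which starts the reaction. 90 min at 37°C, triplicate, with no-substrate, no-protein and no-NADPH controls. Stopped with ethanol, centrifuged, and metabolites quantified by LC-MS/MS.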

Cytochrome P450 2E1 [19] = target: T5, Cytochrome P450 2E1; test: Drug metabolism assessed as human recombinant CYP2E1-mediated 5-(3-(1-naphthoyl)-1H-indol-1-yl)pentanoic acid formation at 10 uM after 90 mins by LC-MS/MS analysis; type: ADME; details: recombinant enzyme, 1.5 h; in short: as §3
Cytochrome P450 3A4 [20] = target: T6, Cytochrome P450 3A4 (Homo sapiens, UniProt P08684); test: Drug metabolism assessed as human recombinant CYP3A4-mediated (1-(5-hydroxypentyl)-1H-indol-3-yl)(naphthalen-1-yl)methanone formation at 10 uM after 90 mins by LC-MS/MS analysis; type: ADME; details: recombinant enzyme, 1.5 h; in short: as §3
T6 sequence (P08684 whole entry): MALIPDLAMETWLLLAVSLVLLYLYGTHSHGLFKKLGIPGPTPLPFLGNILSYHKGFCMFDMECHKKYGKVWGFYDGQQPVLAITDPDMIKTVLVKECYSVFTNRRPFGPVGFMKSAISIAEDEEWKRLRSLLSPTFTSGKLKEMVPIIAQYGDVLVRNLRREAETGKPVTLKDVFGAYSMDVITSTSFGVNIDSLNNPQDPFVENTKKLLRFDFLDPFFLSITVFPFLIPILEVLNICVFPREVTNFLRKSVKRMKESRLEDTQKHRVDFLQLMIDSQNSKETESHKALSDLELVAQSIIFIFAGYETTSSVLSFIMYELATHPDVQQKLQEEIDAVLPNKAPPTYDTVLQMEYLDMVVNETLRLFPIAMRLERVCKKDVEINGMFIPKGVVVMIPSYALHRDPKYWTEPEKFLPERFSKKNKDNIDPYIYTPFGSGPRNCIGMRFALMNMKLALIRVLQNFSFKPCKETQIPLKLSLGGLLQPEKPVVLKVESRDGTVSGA

Cytochrome P450 3A4 [21] = target: T6, Cytochrome P450 3A4; test: Drug metabolism assessed as human recombinant CYP3A4-mediated 5-(3-(1-naphthoyl)-1H-indol-1-yl)pentanoic acid formation at 10 uM after 90 mins by LC-MS/MS analysis; type: ADME; details: recombinant enzyme, 1.5 h; in short: as §3
Cytochrome P450 2E1 [22] = target: T5, Cytochrome P450 2E1; test: Drug metabolism assessed as human recombinant CYP2E1-mediated (1-(5-fluoro-4-hydroxypentyl)-1H-indol-3-yl)(naphthalen-1-yl)methanone formation at 10 uM after 90 mins by LC-MS/MS analysis; type: ADME; details: recombinant enzyme, 1.5 h; in short: as §3
Cytochrome P450 3A4 [23] = target: T6, Cytochrome P450 3A4; test: Drug metabolism assessed as human recombinant CYP3A4-mediated (1-(5-fluoro-4-hydroxypentyl)-1H-indol-3-yl)(naphthalen-1-yl)methanone formation at 10 uM after 90 mins by LC-MS/MS analysis; type: ADME; details: recombinant enzyme, 1.5 h; in short: as §3
[24] = target: Cannabinoid receptor 1 (Mus musculus) (UniProt P47746); test: Activation of CB1 receptor in B6SJL mouse brain membrane assessed as [35S]-GTPgammaS binding at 10 uM after 30 mins by liquid scintillation spectrophotometric analysis in presence of O-2050; type: functional, cell membranes
Cytochrome b5 = Cytochrome b5 (Homo sapiens, UniProt P00167); test: Drug metabolism assessed as cytochrome b5 (unknown origin)-mediated compound formation treated with JWH-018 at 10 uM after 90 mins by LC-MS/MS analysis in presence of oxidoreductase; type: ADME; details: 1.5 h
Cytochrome b5, sequence (P00167 whole entry): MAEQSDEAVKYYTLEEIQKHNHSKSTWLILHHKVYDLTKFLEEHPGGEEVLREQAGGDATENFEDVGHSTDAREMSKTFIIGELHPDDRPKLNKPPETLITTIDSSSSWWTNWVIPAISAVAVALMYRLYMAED

| Structure (SMILES) | Drug metabolism (Liver microsome [1]) | CLH (Liver microsome [2]) [µL/min/mg] | CLH (Liver microsome [3]) [µL/min/g] | CL (Cytochrome P450 1A2 [4]) [µL/min] | CL (Cytochrome P450 2D6 [5]) [µL/min] | Drug metabolism [7] | CL (Cytochrome P450 1A2 [8]) [µL/min] | CL (Cytochrome P450 2C9 [9]) [µL/min] | CL (Cytochrome P450 2C19 [10]) [µL/min] | CL (Cytochrome P450 2C9 [11]) [µL/min] | CL (Cytochrome P450 2C19 [12]) [µL/min] | CL (Cytochrome P450 2D6 [13]) [µL/min] | Ki (Cannabinoid receptor 1) [nM] | Activity [14] | Activity [24] | further results |
| --- | --- | --- | --- | --- | --- | --- | --- | --- | --- | --- | --- | --- | --- | --- | --- | --- |
| CCCCCn1cc(C(=O)c2cccc3ccccc23)c2cccc(O)c21 | metabolite_detected | 0 | 0 | – | – | – | – | – | – | – | – | – | – | – | – | – |
| O=C(O)CCCCn1cc(C(=O)c2cccc3ccccc23)c2ccccc21 | – | 0 | 0.6 | 89 | 0 | metabolite_detected | 23 | 0 | 0 | 111 | 28 | 0.371 | > 10000 | inactive | – | Drug metabolism (Liver microsome [6]): 4.7 ng/mL |
| O=C(c1cccc2ccccc12)c1cn(CCCCCF)c2ccccc12 | – | – | – | – | – | – | – | – | – | – | – | – | 0.395 | Active | inactive | Drug metabolism [15]: metabolite_detected; Drug metabolism [16]: metabolite_detected; Drug metabolism [17]: metabolite_detected; Drug metabolism (Cytochrome P450 2E1 [18]): metabolite_not_detected; Drug metabolism (Cytochrome P450 2E1 [19]): metabolite_not_detected; Drug metabolism (Cytochrome P450 3A4 [20]): metabolite_not_detected; Drug metabolism (Cytochrome P450 3A4 [21]): metabolite_not_detected; Drug metabolism (Cytochrome P450 2E1 [22]): metabolite_not_detected; Drug metabolism (Cytochrome P450 3A4 [23]): metabolite_not_detected |
| CCCCCc1cc(O)c2c(c1)OC(C)(C)[C@@H]1CCC(C)=C[C@@H]21 | – | – | – | – | – | – | – | – | – | – | – | – | – | Active | inactive | – |
| CCCCCn1cc(C(=O)c2cccc3ccccc23)c2cc(O)ccc21 | metabolite_detected | 0.52 | 0 | – | – | – | – | – | – | – | – | – | – | – | – | – |
| CCCCCCC(C)(C)c1ccc([C@@H]2C[C@H](O)CC[C@H]2CCCO)c(O)c1 | – | – | – | – | – | – | – | – | – | – | – | – | – | Active | inactive | – |
| O=C(c1cccc2ccccc12)c1cn(CCCCCO)c2ccccc12 | – | 0.5 | 0.483 | 19 | 9.3 | metabolite_detected | 157 | 1035 | 6.5 | 63 | 32 | 3.7 | 35 | Active | inactive | Drug metabolism (Liver microsome [6]): 8.53 ng/mL |
| O=C(c1cccc2ccccc12)c1cn(CCCC(O)CF)c2ccccc12 (stereo not given) | – | – | 0.124 | 19 | – | – | – | – | – | 63 | 32 | 3.7 | – | Active | – | – |
| CCCCCn1cc(C(=O)c2cccc3ccccc23)c2ccc(O)cc21 | metabolite_detected | 1 | 0 | – | – | – | – | – | – | – | – | – | – | – | – | Drug metabolism (Cytochrome b5): metabolite_detected |
| CC(O)CCCn1cc(C(=O)c2cccc3ccccc23)c2ccccc21 (stereo not given) | – | 0.574 | – | – | 13.4 | metabolite_detected | 306 | 375 | 48.7 | – | – | – | 15.4 | Active | inactive | – |
